Laboratory results as given in article PMC7740640 (Xenobiotica; the fate of foreign compounds in biological …, 2020).

Tests used:
Format in all cases: in vitro ADME
CYP2C8 = molecular target: T1, CYP2C8 (Homo sapiens, UniProt P10632); assay: C152 metabolism
T1 sequence (P10632 1-490): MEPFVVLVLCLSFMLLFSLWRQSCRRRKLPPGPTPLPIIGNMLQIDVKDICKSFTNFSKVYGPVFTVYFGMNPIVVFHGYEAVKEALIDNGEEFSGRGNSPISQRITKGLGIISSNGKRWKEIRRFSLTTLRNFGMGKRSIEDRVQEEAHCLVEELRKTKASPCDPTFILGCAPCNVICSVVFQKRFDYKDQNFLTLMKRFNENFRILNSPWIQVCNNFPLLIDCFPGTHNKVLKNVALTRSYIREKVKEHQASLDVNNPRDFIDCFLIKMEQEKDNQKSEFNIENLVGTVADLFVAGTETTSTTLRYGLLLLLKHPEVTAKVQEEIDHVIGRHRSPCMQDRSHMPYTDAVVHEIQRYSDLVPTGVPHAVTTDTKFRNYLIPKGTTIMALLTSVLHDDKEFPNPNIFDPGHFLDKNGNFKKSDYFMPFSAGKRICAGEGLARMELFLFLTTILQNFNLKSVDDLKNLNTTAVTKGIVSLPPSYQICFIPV

CYP2C9 = CYP2C9 (Homo sapiens, UniProt P11712); assay: C152 metabolism; conditions: for Specific rate: CYP2C9
Chain of CYP2C9 (P11712 whole entry): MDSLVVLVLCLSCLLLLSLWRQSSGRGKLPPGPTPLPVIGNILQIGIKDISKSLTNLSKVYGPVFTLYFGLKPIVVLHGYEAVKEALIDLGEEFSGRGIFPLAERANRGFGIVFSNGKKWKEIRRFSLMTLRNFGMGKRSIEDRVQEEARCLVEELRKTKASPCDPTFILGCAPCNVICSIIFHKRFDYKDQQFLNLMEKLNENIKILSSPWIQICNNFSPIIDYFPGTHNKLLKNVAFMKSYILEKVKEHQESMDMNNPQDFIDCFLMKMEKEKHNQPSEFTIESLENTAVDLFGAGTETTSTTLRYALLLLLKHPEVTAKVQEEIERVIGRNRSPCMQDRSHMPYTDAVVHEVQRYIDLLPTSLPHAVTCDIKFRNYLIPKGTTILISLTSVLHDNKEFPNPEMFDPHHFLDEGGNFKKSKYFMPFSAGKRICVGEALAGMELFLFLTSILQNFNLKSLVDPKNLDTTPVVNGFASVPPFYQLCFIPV
Procedure, shortened: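 Human P450s in Supersomes that co-express human CPR and cytochrome b5. Reaction in 0.1 M Na-HEPES pH 7.4 with 60 mM KCl, stirred at 30 °C. C152 0.1–30 μM added from acetone stock; 200 μM NADPH starts it. Fluorescence rise read at 500 nm (isosbestic, mono-demethylation step). Rate is the linear slope over 3–5 min, scaled by the C151–C152 fluorescence difference. Michaelis–Menten or Hill fit, Vmax per P450, 2–6 runs; rate at 30 μM computed from fit.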

CYP2E1 = CYP2E1 (Homo sapiens, UniProt P05181); assay: C152 metabolism by Supersomes containing CYP2E1; conditions: recombinant CYP2E1 Supersomes
Chain of CYP2E1 (P05181 whole entry): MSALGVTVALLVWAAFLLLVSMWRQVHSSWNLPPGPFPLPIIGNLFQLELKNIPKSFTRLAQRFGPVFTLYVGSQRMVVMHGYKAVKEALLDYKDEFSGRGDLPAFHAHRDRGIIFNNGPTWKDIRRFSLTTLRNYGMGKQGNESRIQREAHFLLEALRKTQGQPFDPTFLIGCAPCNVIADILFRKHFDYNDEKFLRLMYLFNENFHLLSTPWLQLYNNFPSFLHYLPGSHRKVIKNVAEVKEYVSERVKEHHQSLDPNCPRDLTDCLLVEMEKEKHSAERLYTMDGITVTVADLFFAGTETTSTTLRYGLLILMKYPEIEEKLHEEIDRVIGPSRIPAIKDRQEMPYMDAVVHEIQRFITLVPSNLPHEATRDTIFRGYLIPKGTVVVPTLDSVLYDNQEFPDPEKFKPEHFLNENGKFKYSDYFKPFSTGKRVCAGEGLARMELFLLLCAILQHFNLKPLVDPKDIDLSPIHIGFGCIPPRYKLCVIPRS

CYP2C19 = CYP2C19 (Homo sapiens, UniProt P33261); assay: Formation of C151 from C152; conditions: SS(2C19)
Chain of CYP2C19 (P33261 whole entry): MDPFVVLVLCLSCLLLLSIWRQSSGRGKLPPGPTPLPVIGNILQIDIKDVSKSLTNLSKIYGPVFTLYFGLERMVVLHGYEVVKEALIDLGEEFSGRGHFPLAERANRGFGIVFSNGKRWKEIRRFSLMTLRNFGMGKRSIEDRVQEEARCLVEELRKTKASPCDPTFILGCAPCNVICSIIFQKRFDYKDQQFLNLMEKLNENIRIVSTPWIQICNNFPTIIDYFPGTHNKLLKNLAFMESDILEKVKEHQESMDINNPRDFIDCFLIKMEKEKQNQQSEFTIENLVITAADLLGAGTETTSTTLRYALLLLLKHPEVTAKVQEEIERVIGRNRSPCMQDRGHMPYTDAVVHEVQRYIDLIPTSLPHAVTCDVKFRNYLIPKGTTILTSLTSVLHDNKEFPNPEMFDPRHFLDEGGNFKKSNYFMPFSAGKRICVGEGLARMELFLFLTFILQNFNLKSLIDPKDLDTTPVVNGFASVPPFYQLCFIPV
Procedure, shortened: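 Probes hold 5–20 pmol P450 in 0.1 M Na-HEPES pH 7.4 with 60 mM KCl. C152 added from 0.5 or 4 mM acetone stock; reaction started with 500 μM NADPH (final), run 5 min at 30 °C with shaking. Quenched with isopropanol containing phenacetin internal standard, then centrifuged. C151 quantified by reverse-phase LC with ESI-positive MRM MS/MS (m/z 230.16→157.2). Michaelis–Menten or Hill fit; normalized per P450 (Supersomes) or CPR (HLM).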

Structure (SMILES): CN(C)c1ccc2c(C(F)(F)F)cc(=O)oc2c1 [C152, 7-Dimethylamino-4-trifluromethylcoumarin]
- Specific rate (CYP2C8; CYP2C8, at 30 μM C152, calculated from fit parameters): 1.9 min⁻¹
- N, Hill coefficient (C152 metabolism, fluorimetric assay) (CYP2C8; SS(2C8)): 2.6±0.3
- Vmax (C152 metabolism, fluorimetric assay) (CYP2C8; SS(2C8), mol C152 per mol P450 per min): 2.6 ± 0.8 min⁻¹
- Km (CYP2C8; read-out: KM or S50 (C152 metabolism, fluorimetric assay), SS(2C8), Hill fit (S50), 30 °C, pH 7.4): 12 ± 6 µM
- Specific rate (CYP2C9; at 30 μM C152, calculated from fit parameters): 2.0 min⁻¹
- Specific rate (CYP2C9; at saturation (Vmax in Supersomes)): 3.9 min⁻¹
- Vmax (C152 metabolism, fluorimetric assay) (CYP2C9; SS(2C9), mol C152 per mol P450 per min): 3.9 ± 1.2 min⁻¹
- Km (CYP2C9; read-out: KM or S50 (C152 metabolism, fluorimetric assay), SS(2C9), Michaelis-Menten fit, 30 °C, pH 7.4): 29 ± 8 µM
- activity with C152 (CYP2E1): no detectable activity
- Fraction of C151 formed, LC-MS (CYP2C19; C151 formed over total C152 metabolized): 5.6±0.4%
- Vmax (Formation of C151, LC-MS) (CYP2C19; mol C151 formed per mol P450 per min): 0.43 ± 0.03 min⁻¹
- Km (CYP2C19; read-out: KM or S50 (Formation of C151, LC-MS), Michaelis-Menten fit): 6.7 ± 1.5 µM
